Measured values from ChEMBL document CHEMBL1130141, “Mapping the peripheral benzodiazepine receptor binding site by conformationally restrained derivatives of 1-(2-chlorophenyl)-N-methyl-N-(1-methylpropyl)-3- isoquinolinecarboxamide (PK11195)” (J Med Chem, 1997).
Calls of active or inactive are those of the source. The rule behind the calls is not given here.

Key:
Translocator protein [1] = target: T1, Translocator protein (Rattus norvegicus, UniProt P16257); assay: In vitro displacement of [3H]PK11195 from the peripheral benzodiazepine receptor (PBR) in rat cortex
T1 sequence (P16257 whole entry, looked up): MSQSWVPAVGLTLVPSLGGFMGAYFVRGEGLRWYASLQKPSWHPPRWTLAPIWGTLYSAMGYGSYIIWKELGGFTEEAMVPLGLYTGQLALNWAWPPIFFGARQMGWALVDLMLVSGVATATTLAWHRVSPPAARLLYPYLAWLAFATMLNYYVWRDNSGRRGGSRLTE

Translocator protein [2] = target: T1, Translocator protein; assay: In vitro binding affinity (pIC50) was tested against peripheral benzodiazepine receptor (PBR) in rat.
[3] = target: Translocator protein (Rattus norvegicus) (UniProt P16257); assay: In vitro binding affinity (pIC50) for peripheral benzodiazepine receptor (PBR) in rat (inactive)
Chain of Translocator protein (Rattus norvegicus) (P16257 whole entry, looked up): as above
Method in brief: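 Male CD rat cerebral cortex, stored at -80°C, homogenized in ice-cold 50 mM PBS pH 7.4 with 100 mM NaCl and washed by centrifugation. Membranes used at 2.3 mg tissue per sample with 1 nM [3H]PK11195 for 120 min at 4°C, then filtered on GF/B and counted by scintillation. Nonspecific binding defined with 1 µM PK11195. IC50 from curve fitting of 6 concentrations.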

SMILES | IC50 (Translocator protein [1]) [µM] | IC50 (Translocator protein [2]) [µM] | Log IC50 [3]
CCCCC1c2c(nc3ccccc3c2-c2ccccc2)C(=O)N1Cc1ccccc1 (stereo not given) | 0.81 | 0.813 | 
CCC(C)N1Cc2c(nc3ccccc3c2-c2ccccc2)C1=O (stereo not given) | > 10 |  | inactive
CCC(C)NC(=O)c1nc(-c2ccccc2)c2ccccc2c1C (stereo not given) | 0.55 | 0.55 | 
CCC(C)N1Cc2c(nc(-c3ccccc3)c3ccccc23)C1=O (stereo not given) | 0.62 | 0.617 | 
CCC(C)N1CCCc2c(nc3ccccc3c2-c2ccccc2)C1=O (stereo not given) | 1.2 | 1.2 | 
O=C1c2nc(-c3ccccc3)c3ccccc3c2CN1Cc1ccccc1 | 0.48 | 0.479 | 
CCC(C)N1Cc2c(nc3ccccc3c2-c2ccccc2F)C1=O (stereo not given) | > 10 |  | 
Cc1c(C(=O)NCc2ccc(Cl)cc2)nc2ccccc2c1-c1ccccc1 | 1.7 | 1.7 | 
CN1CCCc2c(nc3ccccc3c2-c2ccccc2)C1=O | > 10 |  | 
CCC(C)N1CC=Cc2c(nc(-c3ccccc3)c3ccccc23)C1=O (stereo not given) | 0.49 | 0.49 | 
Cc1c(C(=O)NCc2ccccc2)nc2ccccc2c1-c1ccccc1 | 1.2 | 1.2 | 
CCC(C)N1CCCc2c(nc(-c3ccccc3)c3ccccc23)C1=O (stereo not given) | 0.78 | 0.794 | 
O=C1c2nc3ccccc3c(-c3ccccc3)c2CN1Cc1ccccc1 | > 10 |  | 

Molecules with a lower IC50 (Translocator protein [1]), results first:

IC50 (Translocator protein [1]) [µM] | IC50 (Translocator protein [2]) [µM] | Log IC50 [3] | SMILES
0.27 | 0.269 |  | Cc1c(C(=O)NCc2ccc(Cl)cc2)nc2ccccc2c1-c1ccccc1F
0.23 | 0.229 |  | CCC(C)NC(=O)c1nc2ccccc2c(-c2ccccc2)c1C (stereo not given)
0.17 | 0.17 |  | O=C1c2nc3ccccc3c(-c3ccccc3)c2CCCN1Cc1ccccc1
0.045 | 0.0457 |  | O=C1c2nc(-c3ccccc3)c3ccccc3c2C=CCN1Cc1ccccc1
0.013 | 0.0129 |  | CCC(C)NC(=O)c1nc2ccccc2c(-c2ccccc2F)c1C (stereo not given)
0.011 | 0.0112 |  | CCC(C)N(C)C(=O)c1nc(-c2ccccc2)c2ccccc2c1C (stereo not given)
0.01 | 0.01 |  | CN(Cc1ccccc1)C(=O)c1nc2ccccc2c2c1OCCc1ccccc1-2
0.0098 | 0.00977 |  | Cc1c(C(=O)N(C)Cc2ccc(Cl)cc2)nc2ccccc2c1-c1ccccc1
0.0089 | 0.00891 |  | CN(Cc1ccccc1)C(=O)c1nc2ccccc2c2c1CCc1ccccc1-2
0.0088 | 0.00871 |  | COc1ccc(N(C)C(=O)c2nc3ccccc3c(-c3ccccc3)c2C)cc1
0.0064 | 0.00646 |  | Cc1c(C(=O)N(C)c2ccc(Cl)cc2)nc2ccccc2c1-c1ccccc1
0.0034 | 0.00339 |  | Cc1c(C(=O)N(C)Cc2ccc(Cl)cc2)nc2ccccc2c1-c1ccccc1F
0.0031 | 0.00309 |  | Cc1c(C(=O)N(C)Cc2ccccc2)nc(-c2ccccc2)c2ccccc12
0.0029 | 0.00288 |  | CCC(C)N(C)C(=O)c1nc2ccccc2c(-c2ccccc2F)c1C (stereo not given)
0.0021 | 0.00209 |  | Cc1c(C(=O)N(C)Cc2ccccc2)nc2ccccc2c1-c1ccccc1
0.0021 | 0.00209 |  | CCC(C)N(C)C(=O)c1nc2ccccc2c(-c2ccccc2)c1C (stereo not given)
